In ChEMBL document CHEMBL1144441, “Identification of a novel cardenolide (2''-oxovoruscharin) from Calotropis procera and the hemisynthesis of novel derivatives displaying potent in vitro antitumor activities and high in vivo tolerance: structure-activity relationship analyses” (J Med Chem, 2005):

Experiments:
[1] = system: HCT-15; test: Concentration required for 50% growth inhibition of human HCT-15 cancer cell lines after 3 days of culture; assay type: functional, cell-based; settings: HCT-15, 72 h
How it was run: (§1)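 MTT overall-growth assay on the five lines. Cells were plated for 24 h at 10 000–40 000 cells/mL, depending on cell type. Nine concentrations from 10^-9 to 10^-5 M in semilog steps were applied for 72 h. Formazan was read at 570 nm against a 630 nm reference, in sextuplicate. IC50 = concentration reducing overall growth by 50% versus untreated control.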

[2] = Concentration required for 50% growth inhibition of human Hs 683 cancer cell lines after 3 days of culture; assay type: functional, cell-based; settings: 72 h; how it was run: as §1
[3] = system: LoVo; test: Concentration required for 50% growth inhibition of human LoVo cancer cell lines after 3 days of culture; assay type: functional, cell-based; settings: 72 h; how it was run: as §1
[4] = system: U373 MG; test: Concentration required for 50% growth inhibition of human U373 cancer cell lines after 3 days of culture; assay type: functional, cell-based, U-373MG ATCC; settings: 72 h; how it was run: as §1
[5] = system: A549; test: Concentration required for 50% growth inhibition of human A549 cancer cell lines after 3 days of culture; assay type: functional, cell-based; settings: A549, 72 h; how it was run: as §1
[6] = molecular target: Sodium/potassium-transporting ATPase subunit alpha-1 (Sus scrofa, UniProt P05024); test: In vitro inhibitory activity against porcine Na+/K+-ATPase
How it was run: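 Porcine cerebral cortex Na+/K+-ATPase (3 × 10-3 units), preincubated 30 min at 37 °C in 30 mM Tris-HCl pH 7.4, 5 mM MgCl2 with inhibitor (1 to 50 000 nM). ADP formation coupled via pyruvate kinase/lactate dehydrogenase, excess phosphoenolpyruvate, to NADH oxidation.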

[7] = system: Mus musculus; test: Maximum tolerated dose after intraperitoneal administration in mouse (period of 28 days); assay type: functional
How it was run: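 Healthy, non-tumour-bearing B6D2F1 mice given one acute intraperitoneal dose, three mice per dose group, doses 5, 10, 20, 40, 80, 120 and 160 mg/kg. Survival and body weight followed for 28 days after injection. MTD is the highest single dose causing no deaths over the period.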

Structure (SMILES)	IC50 [1] [nM]	IC50 [2] [nM]	IC50 [3] [nM]	IC50 [4] [nM]	IC50 [5] [nM]	IC50 [6] [nM]	MTD [7] [mg/kg]
Cc1ccc(S(=O)(=O)OC[C@]23C[C@H]4OC5(O)[C@@H](O[C@H](C)C[C@@]56NC(=O)CS6)O[C@@H]4C[C@@H]2CC[C@@H]2[C@@H]3CC[C@]3(C)[C@@H](C4=CC(=O)OC4)CC[C@]23CO)cc1 (some centres not stated)	382	45	89	326	48	–	–
C[C@@H]1C[C@@]2(N=C(N)CS2)[C@]2(O)O[C@@H]3C[C@@]4(C=O)[C@@H](CC[C@@H]5[C@@H]4CC[C@]4(C)[C@@H](C6=CC(=O)OC6)CC[C@]54O)C[C@H]3O[C@@H]2O1	28	4	10	40	25	68	5
C[C@@H]1C[C@@]2(N=C(N)CS2)C2(O[Si](C)(C)C)O[C@@H]3C[C@@]4(CO)[C@@H](CC[C@@H]5[C@@H]4CC[C@]4(C)[C@@H](C6=CC(=O)OC6)CC[C@]54CO[Si](C)(C)C)C[C@H]3O[C@@H]2O1 (some centres not stated)	454	346	340	925	126	1890	>160
C[C@@H]1C[C@@]2(N[C@H](CC(O)c3ccccc3)CS2)C2(O)O[C@@H]3C[C@@]4(CO)[C@@H](CC[C@@H]5[C@@H]4CC[C@]4(C)[C@@H](C6=CC(=O)OC6)CC[C@]54CO)C[C@H]3O[C@@H]2O1 (some centres not stated)	31	3	19	28	2	–	–
C[C@@H]1C[C@@]2(NCCS2)C2(O)O[C@@H]3C[C@@]4(CO)[C@@H](CC[C@@H]5[C@@H]4CC[C@]4(C)[C@@H](C6=CC(=O)OC6)CC[C@]54CO)C[C@H]3O[C@@H]2O1 (some centres not stated)	21	3	13	31	4	–	5
C[C@@H]1C[C@@]2(NC(=O)CS2)C2(O)O[C@@H]3C[C@@]4(COC(=O)c5ccccc5)[C@@H](CC[C@@H]5[C@@H]4CC[C@]4(C)[C@@H](C6=CC(=O)OC6)CC[C@]54CO)C[C@H]3O[C@@H]2O1 (some centres not stated)	3620	778	2370	4170	625	–	>40
C[C@@H]1C[C@@]2(NC(=O)CS2)C2(O[Si](C)(C)C)O[C@@H]3C[C@@]4(CO[Si](C)(C)C)[C@@H](CC[C@@H]5[C@@H]4CC[C@]4(C)[C@@H](C6=CC(=O)OC6)CC[C@]54CO[Si](C)(C)C)C[C@H]3O[C@@H]2O1 (some centres not stated)	2690	525	931	3720	657	–	–
CC(=O)OC[C@]12C[C@H]3OC4(O[Si](C)(C)C)[C@@H](O[C@H](C)C[C@@]45N=C(N)CS5)O[C@@H]3C[C@@H]1CC[C@@H]1[C@@H]2CC[C@]2(C)[C@@H](C3=CC(=O)OC3)CC[C@]12CO[Si](C)(C)C (some centres not stated)	> 10000	7920	9570	> 10000	> 10000	> 50000	>160
C[C@@H]1C[C@@]2(N=C(N)CS2)C2(O)O[C@@H]3C[C@@]4(COC(=O)CCc5ccccc5)[C@@H](CC[C@@H]5[C@@H]4CC[C@]4(C)[C@@H](C6=CC(=O)OC6)CC[C@]54CO)C[C@H]3O[C@@H]2O1 (some centres not stated)	> 10000	> 10000	4840	> 10000	4730	–	>40
CC(O)CCC(=O)OC[C@]12C[C@H]3OC4(O)[C@@H](O[C@H](C)C[C@@]45NC(=O)CS5)O[C@@H]3C[C@@H]1CC[C@@H]1[C@@H]2CC[C@]2(C)[C@@H](C3=CC(=O)OC3)CC[C@]12CO (some centres not stated)	1500	370	1560	1190	414	–	>40
CC(=O)OC[C@]12C[C@H]3OC4(O)[C@@H](O[C@H](C)C[C@@]45NC(=O)CS5)O[C@@H]3C[C@@H]1CC[C@@H]1[C@@H]2CC[C@]2(C)[C@@H](C3=CC(=O)OC3)CC[C@]12CO (some centres not stated)	4430	2780	2770	4600	1860	–	>40
C[C@@H]1C[C@@]2(N=C(N)CS2)C2(O)O[C@@H]3C[C@@]4(C=O)[C@@H](CC[C@@H]5[C@@H]4CC[C@]4(C)[C@@H](C6=CC(=O)OC6)CC[C@]54CO)C[C@H]3O[C@@H]2O1 (some centres not stated)	27	4	5	34	9	–	10
C[C@@H]1C[C@@]2(NC(=O)CS2)C2(O)O[C@@H]3C[C@@]4(COS(C)(=O)=O)[C@@H](CC[C@@H]5[C@@H]4CC[C@]4(C)[C@@H](C6=CC(=O)OC6)CC[C@]54CO)C[C@H]3O[C@@H]2O1 (some centres not stated)	> 10000	3420	8390	7310	3650	–	–
C[C@@H]1C[C@@]2(N[C@@H](CC(=O)c3ccccc3)CS2)C2(O)O[C@@H]3C[C@@]4(CO)[C@@H](CC[C@@H]5[C@@H]4CC[C@]4(C)[C@@H](C6=CC(=O)OC6)CC[C@]54CO)C[C@H]3O[C@@H]2O1 (some centres not stated)	44	4	18	38	4	–	80
C[C@@H]1C[C@@]2(N[C@H](CC(=O)c3ccccc3)CS2)C2(O)O[C@@H]3C[C@@]4(CO)[C@@H](CC[C@@H]5[C@@H]4CC[C@]4(C)[C@@H](C6=CC(=O)OC6)CC[C@]54CO)C[C@H]3O[C@@H]2O1 (some centres not stated)	34	4	18	34	3	–	80
C[C@@H]1C[C@@]2(N[C@@H](CC(=O)c3ccccc3)CS2)C2(O)O[C@@H]3C[C@@]4(C=O)[C@@H](CC[C@@H]5[C@@H]4CC[C@]4(C)[C@@H](C6=CC(=O)OC6)CC[C@]54CO)C[C@H]3O[C@@H]2O1 (some centres not stated)	92	22	100	84	18	–	10
CC(=O)OC[C@]12C[C@H]3OC4(O)[C@@H](O[C@H](C)C[C@@]45N=C(N)CS5)O[C@@H]3C[C@@H]1CC[C@@H]1[C@@H]2CC[C@]2(C)[C@@H](C3=CC(=O)OC3)CC[C@]12CO (some centres not stated)	4130	> 1280	3540	> 4150	3700	12100	>40
COC(=O)OC[C@]12C[C@H]3OC4(O)[C@@H](O[C@H](C)C[C@@]45N=C(N)CS5)O[C@@H]3C[C@@H]1CC[C@@H]1[C@@H]2CC[C@]2(C)[C@@H](C3=CC(=O)OC3)CC[C@]12CO (some centres not stated)	442	49	245	320	42	–	>40
C[C@@H]1C[C@@]2(NC(=O)CS2)C2(O)O[C@@H]3C[C@@]4(COC(=O)CCc5ccccc5)[C@@H](CC[C@@H]5[C@@H]4CC[C@]4(C)[C@@H](C6=CC(=O)OC6)CC[C@]54CO)C[C@H]3O[C@@H]2O1 (some centres not stated)	> 10000	> 10000	> 10000	4190	> 10000	–	>40
Cc1ccc(S(=O)(=O)OC[C@]23C[C@H]4OC5(O)[C@@H](O[C@H](C)C[C@@]56N=C(N)CS6)O[C@@H]4C[C@@H]2CC[C@@H]2[C@@H]3CC[C@]3(C)[C@@H](C4=CC(=O)OC4)CC[C@]23CO)cc1 (some centres not stated)	5800	1430	1060	9960	2720	–	10
C[C@@H]1C[C@@]2(NCCS2)[C@]2(O)O[C@@H]3C[C@@]4(C=O)[C@@H](CC[C@@H]5[C@@H]4CC[C@]4(C)[C@@H](C6=CC(=O)OC6)CC[C@]54O)C[C@H]3O[C@@H]2O1	27	4	17	32	5	–	1.25
C[C@@H]1C[C@@]2(N[C@H](CC(=O)c3ccccc3)CS2)C2(O)O[C@@H]3C[C@@]4(C=O)[C@@H](CC[C@@H]5[C@@H]4CC[C@]4(C)[C@@H](C6=CC(=O)OC6)CC[C@]54CO)C[C@H]3O[C@@H]2O1 (some centres not stated)	49	7	33	41	4	–	10
